# Results from publication PMC4681580 (Journal of immunology (Baltimore, Md. : 1950), 2015).
# No end group written: not given here.
# Tests used:
# rTAP1/TAP2a (wild type) = target: T1, rTAP1/TAP2a (wild type) (Rattus norvegicus, UniProt P36370+P36372); experiment: Competitive inhibition of TC6R crosslinking, wild type TAP; format: binding
# T1 sequence (P36370 1-725): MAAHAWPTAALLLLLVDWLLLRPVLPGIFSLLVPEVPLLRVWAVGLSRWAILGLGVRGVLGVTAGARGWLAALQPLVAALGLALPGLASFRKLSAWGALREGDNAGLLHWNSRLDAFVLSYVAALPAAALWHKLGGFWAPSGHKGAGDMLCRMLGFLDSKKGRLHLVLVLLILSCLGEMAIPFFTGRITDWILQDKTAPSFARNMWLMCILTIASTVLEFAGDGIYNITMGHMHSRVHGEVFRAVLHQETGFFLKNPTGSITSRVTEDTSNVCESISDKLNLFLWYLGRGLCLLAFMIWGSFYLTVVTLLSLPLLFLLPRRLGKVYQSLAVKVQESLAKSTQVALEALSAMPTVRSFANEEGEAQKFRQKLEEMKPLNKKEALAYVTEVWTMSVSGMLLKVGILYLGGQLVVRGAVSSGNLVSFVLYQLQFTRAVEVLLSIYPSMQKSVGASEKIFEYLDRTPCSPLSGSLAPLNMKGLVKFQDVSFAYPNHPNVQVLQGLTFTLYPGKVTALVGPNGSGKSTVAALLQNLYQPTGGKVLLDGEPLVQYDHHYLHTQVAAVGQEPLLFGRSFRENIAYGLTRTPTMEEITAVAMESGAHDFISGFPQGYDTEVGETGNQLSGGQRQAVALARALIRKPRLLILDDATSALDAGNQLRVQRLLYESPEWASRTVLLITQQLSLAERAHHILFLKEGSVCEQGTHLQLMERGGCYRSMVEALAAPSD
# T1 sequence (P36372 1-703): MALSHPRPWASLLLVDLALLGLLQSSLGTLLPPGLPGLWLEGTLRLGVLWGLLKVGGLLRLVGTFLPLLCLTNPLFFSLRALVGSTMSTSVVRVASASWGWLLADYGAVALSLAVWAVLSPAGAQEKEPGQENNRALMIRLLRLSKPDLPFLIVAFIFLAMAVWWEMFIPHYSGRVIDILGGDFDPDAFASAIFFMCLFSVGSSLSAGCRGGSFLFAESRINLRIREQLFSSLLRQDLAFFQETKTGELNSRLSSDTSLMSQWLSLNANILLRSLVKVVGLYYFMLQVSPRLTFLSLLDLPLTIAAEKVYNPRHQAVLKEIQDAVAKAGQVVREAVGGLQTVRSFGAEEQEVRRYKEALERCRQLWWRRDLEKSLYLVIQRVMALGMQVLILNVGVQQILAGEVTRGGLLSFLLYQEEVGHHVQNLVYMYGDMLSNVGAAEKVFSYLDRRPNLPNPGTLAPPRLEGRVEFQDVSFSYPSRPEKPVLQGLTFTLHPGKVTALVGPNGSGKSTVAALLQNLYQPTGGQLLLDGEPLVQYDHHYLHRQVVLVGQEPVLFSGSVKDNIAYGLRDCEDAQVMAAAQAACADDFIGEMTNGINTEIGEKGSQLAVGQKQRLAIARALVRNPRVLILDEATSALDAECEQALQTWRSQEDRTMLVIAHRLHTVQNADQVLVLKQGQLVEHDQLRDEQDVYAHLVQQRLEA
# In short: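 Rat TAP1/TAP2a expressed in baculovirus-infected Sf21 microsomes. Microsomes were incubated with 1 μM FITC-lysine peptide with Cys at position 6, plus unlabeled competitor peptide, on ice for 10 min in PBS pH 7.4. BMOE was added (0.2 mM final) for 10 min at room temperature and quenched with 10 mM DTT. Products were resolved by SDS-PAGE and fluorescence imaged at 520 nm.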
# rTAP1/TAP2a(E218M) = target: T2, rTAP1/TAP2a(E218M) (Rattus norvegicus, UniProt P36370+P36372, E218M); experiment: Peptide transport assay, E218M mutant; format: biochemical; settings: FITC-labeled peptide 1 μM, 37 °C, 5 min, with or without 5 mM ATP
# T2 sequence (P36370 1-725): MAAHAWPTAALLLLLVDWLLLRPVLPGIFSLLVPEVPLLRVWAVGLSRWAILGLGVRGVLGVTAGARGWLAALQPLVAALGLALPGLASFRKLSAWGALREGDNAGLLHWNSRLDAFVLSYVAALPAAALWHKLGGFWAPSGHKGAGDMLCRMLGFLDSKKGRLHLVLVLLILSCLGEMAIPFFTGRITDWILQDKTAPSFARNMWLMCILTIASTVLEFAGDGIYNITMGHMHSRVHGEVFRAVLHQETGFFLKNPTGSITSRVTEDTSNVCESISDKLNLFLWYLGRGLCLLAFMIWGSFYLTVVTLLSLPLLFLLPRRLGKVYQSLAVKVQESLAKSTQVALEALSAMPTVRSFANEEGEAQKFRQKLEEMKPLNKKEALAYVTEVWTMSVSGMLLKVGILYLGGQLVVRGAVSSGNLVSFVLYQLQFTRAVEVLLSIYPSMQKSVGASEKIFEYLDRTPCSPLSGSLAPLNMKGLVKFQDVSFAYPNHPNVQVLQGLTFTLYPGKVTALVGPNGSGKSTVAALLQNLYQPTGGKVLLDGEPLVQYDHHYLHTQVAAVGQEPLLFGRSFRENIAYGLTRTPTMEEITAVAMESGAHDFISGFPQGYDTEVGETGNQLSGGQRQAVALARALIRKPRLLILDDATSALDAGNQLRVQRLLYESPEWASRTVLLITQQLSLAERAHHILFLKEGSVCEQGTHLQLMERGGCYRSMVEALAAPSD
# T2 sequence (P36372 1-703 E218M): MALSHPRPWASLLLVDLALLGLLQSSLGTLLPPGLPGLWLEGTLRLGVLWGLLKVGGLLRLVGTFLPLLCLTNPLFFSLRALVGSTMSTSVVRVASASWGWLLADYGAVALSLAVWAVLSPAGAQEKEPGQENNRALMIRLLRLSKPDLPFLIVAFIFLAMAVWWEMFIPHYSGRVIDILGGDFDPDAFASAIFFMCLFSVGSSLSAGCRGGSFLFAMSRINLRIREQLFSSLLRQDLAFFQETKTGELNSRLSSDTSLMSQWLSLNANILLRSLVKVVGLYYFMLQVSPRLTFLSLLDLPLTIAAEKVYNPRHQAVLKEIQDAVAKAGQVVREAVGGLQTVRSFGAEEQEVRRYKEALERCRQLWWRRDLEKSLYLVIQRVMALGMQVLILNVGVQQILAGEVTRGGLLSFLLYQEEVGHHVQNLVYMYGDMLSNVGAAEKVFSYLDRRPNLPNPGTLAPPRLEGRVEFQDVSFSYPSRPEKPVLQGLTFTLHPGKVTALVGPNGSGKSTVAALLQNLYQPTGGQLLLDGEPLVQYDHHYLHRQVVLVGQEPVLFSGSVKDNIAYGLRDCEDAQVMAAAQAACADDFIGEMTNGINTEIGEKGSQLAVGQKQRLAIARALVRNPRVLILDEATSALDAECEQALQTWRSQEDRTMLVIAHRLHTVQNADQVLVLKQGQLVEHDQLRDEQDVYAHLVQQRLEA
# In short: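 Sf21 cells were grown to confluence and infected with baculoviruses (MOI 5–20) expressing His-tagged rTAP1 and Flag-tagged rTAP2 variants; microsomes were made after 72 h. Lysis was in 1% NP40, and glycosylated peptide was recovered on Con A-Sepharose. Fluorescence was read in triplicate to give +ATP/−ATP ratios, normalized to wild type (100%) and TAP-free microsomes (0%). Paired two-tailed t-tests were applied.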
effect of mutation on transport efficiency versus wild type (rTAP1/TAP2a(E218M)),Substance,IC50 (rTAP1/TAP2a (wild type)) [nM]
,RYWANATKSR [RR],300
did not significantly affect,TVDNK*TAYV,
